In ChEMBL document CHEMBL2311247, “Antimicrobial activity of various 4- and 5-substituted 1-phenylnaphthalenes” (2013):
In brackets after ≈: the same amount, converted by molar mass. Activity calls are given as the source filed them. No cut-off for these calls is given here.

Columns and labels:
[1] = tested on: Staphylococcus aureus; experiment: Antibacterial activity against methicillin-sensitive Staphylococcus aureus 8325-4 assessed as growth inhibition after 24 hrs by CLSI broth microdilution method; assay type: functional; conditions: 8325-4, 24 h
Method in brief: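 MSSA strain 8325-4; log-phase inoculum at 10⁵ CFU/mL. 2-fold serial dilutions, 64 to 0.031 µg/mL, in cation-adjusted Mueller-Hinton broth. Aerobic incubation, 24 h, 37 °C. Growth read as OD₆₀₀. MIC is the lowest concentration giving ≥90% growth inhibition.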

[2] = tested on: Enterococcus faecalis; experiment: Antibacterial activity against vancomycin-resistant Enterococcus faecalis ATCC 51575 assessed as growth inhibition after 24 hrs by CLSI broth microdilution method; assay type: functional; conditions: ATCC 51575, 24 h
Method in brief: (§1)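 Run per CLSI broth microdilution. Log-phase E. faecalis at 10⁵ CFU/mL in brain-heart infusion broth with 2-fold serial dilutions (64 to 0.031 µg/mL), incubated aerobically 24 h at 37 °C. Growth is measured by OD₆₀₀, and MIC is the lowest concentration inhibiting growth by ≥90%.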

[3] = tested on: Enterococcus faecalis; experiment: Antibacterial activity against vancomycin-sensitive Enterococcus faecalis ATCC 19433 assessed as growth inhibition after 24 hrs by CLSI broth microdilution method; assay type: functional; conditions: ATCC 19433, 24 h; method in brief: as §1
[4] = tested on: Staphylococcus aureus; experiment: Antibacterial activity against methicillin-resistant Staphylococcus aureus ATCC 33591 assessed as growth inhibition after 24 hrs by CLSI broth microdilution method; assay type: functional; conditions: ATCC 33591, 24 h
Method in brief: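 CLSI broth microdilution. Log-phase bacteria at 10⁵ CFU/mL are added to 2-fold serial dilutions from 64 to 0.031 µg/mL in cation-adjusted Mueller-Hinton broth with 2% NaCl. Plates are incubated aerobically for 24 h at 37 °C and growth is read as OD₆₀₀. MIC is the lowest concentration giving ≥90% growth inhibition.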

[5] = molecular target: T1, Cell division protein FtsZ (Staphylococcus aureus) (UniProt P0A031); experiment: Stimulation of Staphylococcus aureus ATCC 33591-D FtsZ polymerization expressed in Escherichia coli BL21 (DE3) assessed as inhibition of FtsZ Z-ring formation at 40 ug/mL measured for 300 mins by microtiter plate-based turbidity assay
T1 sequence (whole entry): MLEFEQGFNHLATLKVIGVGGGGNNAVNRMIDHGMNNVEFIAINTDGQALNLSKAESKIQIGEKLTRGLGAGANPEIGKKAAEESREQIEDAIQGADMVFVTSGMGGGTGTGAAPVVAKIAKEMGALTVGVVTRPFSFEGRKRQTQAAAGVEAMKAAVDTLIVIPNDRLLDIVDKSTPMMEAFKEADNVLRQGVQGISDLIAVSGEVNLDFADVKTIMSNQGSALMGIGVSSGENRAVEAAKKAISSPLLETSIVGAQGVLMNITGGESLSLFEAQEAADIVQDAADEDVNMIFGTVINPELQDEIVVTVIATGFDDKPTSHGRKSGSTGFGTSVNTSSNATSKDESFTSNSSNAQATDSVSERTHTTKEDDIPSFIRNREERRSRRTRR
Method in brief: (§2)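 SaFtsZ expressed in E. coli BL21 (DE3) under 1 mM IPTG induction for 3 h at 37 °C. Purified by MonoQ anion exchange then Superdex-200, about 90% pure. Turbidity assay at 25 °C in 50 mM Tris·HCl pH 7.4, 50 mM KCl, 2 mM magnesium acetate, 1 mM GTP. Compound at 40 µg/mL. Reaction started with 10 µM protein (final). A₃₄₀ monitored continuously for 300 min.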

[6] = molecular target: T1, Cell division protein FtsZ (Staphylococcus aureus); experiment: Stimulation of Staphylococcus aureus ATCC 33591-D FtsZ polymerization expressed in Escherichia coli BL21 (DE3) assessed as inhibition of FtsZ Z-ring formation at 40 ug/mL by microtiter plate-based turbidity assay; conditions: TDE = time-dependent effect; method in brief: as §2

Row | Structure (SMILES) | MIC [1] | MIC [2] | MIC [3] | MIC [4] | inhibition [5] | inhibition [6]
1 | Cc1onc(-c2ccccc2)c1C(=O)N[C@@H]1C(=O)N2[C@@H]1SC(C)(C)[C@@H]2C(=O)O [OXACILLIN] | 0.06 µg/mL (≈ 0.149 µM) | > 64 µg/mL | 8 µg/mL (≈ 19.9 µM) | > 64 µg/mL | – | –
2 | C[n+]1cc2c3c(ccc2c2ccc4cc5c(cc4c21)OCO5)OCO3 [SANGUINARIUM] | 2 µg/mL | 16 µg/mL | 8 µg/mL | 2 µg/mL | – | –
3 | CC(C)(C)c1ccc(-c2cccc3c(CN=C(N)N)cccc23)cc1 | 0.5 µg/mL (≈ 1.51 µM) | 4 µg/mL (≈ 12.1 µM) | 2 µg/mL (≈ 6.03 µM) | 2 µg/mL (≈ 6.03 µM) | inactive | tde
4 | COc1cc(C(F)(F)F)ccc1-c1cccc2c(CN=C(N)N)cccc12 | 2 µg/mL (≈ 5.36 µM) | 4 µg/mL (≈ 10.7 µM) | 4 µg/mL (≈ 10.7 µM) | 8 µg/mL (≈ 21.4 µM) | – | –
5 | COc1cc(C(F)(F)F)ccc1-c1cccc2c(CCN)cccc12 | 8 µg/mL (≈ 23.2 µM) | 8 µg/mL (≈ 23.2 µM) | 8 µg/mL (≈ 23.2 µM) | 16 µg/mL (≈ 46.3 µM) | – | –
6 | CC(C)(C)c1ccc(-c2cccc3c(CCN=C(N)N)cccc23)cc1 | 1 µg/mL (≈ 2.89 µM) | 2 µg/mL (≈ 5.79 µM) | 2 µg/mL (≈ 5.79 µM) | 2 µg/mL (≈ 5.79 µM) | – | –
7 | NCCc1cccc2c(-c3ccc(C(F)(F)F)cc3O)cccc12 | 8 µg/mL (≈ 24.1 µM) | 16 µg/mL (≈ 48.3 µM) | 16 µg/mL (≈ 48.3 µM) | 16 µg/mL (≈ 48.3 µM) | – | –
8 | NC(N)=NCc1cccc2c(-c3ccc(C4CC4)cc3)cccc12 | 1 µg/mL (≈ 3.17 µM) | 8 µg/mL (≈ 25.4 µM) | 8 µg/mL (≈ 25.4 µM) | 8 µg/mL (≈ 25.4 µM) | – | –
9 | CN[C@H](CC(C)C)C(=O)N[C@H]1C(=O)N[C@@H](CC(N)=O)C(=O)N[C@H]2C(=O)N[C@H]3C(=O)N[C@H](C(=O)N[C@H](C(=O)O)c4cc(O)cc(O)c4-c4cc3ccc4O)[C@H](O)c3ccc(c(Cl)c3)Oc3cc2cc(c3O[C@@H]2O[C@H](CO)[C@@H](O)[C@H](O)[C@H]2O[C@H]2C[C@](C)(N)[C@H](O)[C@H](C)O2)Oc2ccc(cc2Cl)[C@H]1O [VANCOMYCIN] | – | > 64 µg/mL | 1 µg/mL (≈ 0.69 µM) | – | – | –
10 | N=C(N)Cc1cccc2c(-c3ccc(C(F)(F)F)cc3)cccc12 | 4 µg/mL (≈ 12.2 µM) | 8 µg/mL (≈ 24.4 µM) | 4 µg/mL (≈ 12.2 µM) | 8 µg/mL (≈ 24.4 µM) | – | –
11 | CC(C)(C)c1ccc(-c2cccc3c(CN)cccc23)cc1 | 4 µg/mL (≈ 13.8 µM) | 8 µg/mL (≈ 27.6 µM) | 8 µg/mL (≈ 27.6 µM) | 4 µg/mL (≈ 13.8 µM) | – | –
12 | NC(N)=NCc1cccc2c(-c3ccc(Cl)cc3)cccc12 | 2 µg/mL (≈ 6.46 µM) | 8 µg/mL (≈ 25.8 µM) | 8 µg/mL (≈ 25.8 µM) | 8 µg/mL (≈ 25.8 µM) | – | –
13 | CC(C)(C)c1ccc(-c2cccc3c(CCN)cccc23)cc1 | 2 µg/mL (≈ 6.59 µM) | 4 µg/mL (≈ 13.2 µM) | 2 µg/mL (≈ 6.59 µM) | 4 µg/mL (≈ 13.2 µM) | inactive | tde
